# Not all results are given here.
# Apaf1 activ = activators of human Apaf-1 apoptosome; activity change, negative = activation, % at 20 µM; O14727; Apaf-1 apoptosome caspase-3 activation, DEVD-Rh110 fluorescence; hits give low values; 330,000 tested, 0.31% active;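 active = activity change at or below -40% at 20 µM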
# Target sequence (O14727 whole entry, looked up): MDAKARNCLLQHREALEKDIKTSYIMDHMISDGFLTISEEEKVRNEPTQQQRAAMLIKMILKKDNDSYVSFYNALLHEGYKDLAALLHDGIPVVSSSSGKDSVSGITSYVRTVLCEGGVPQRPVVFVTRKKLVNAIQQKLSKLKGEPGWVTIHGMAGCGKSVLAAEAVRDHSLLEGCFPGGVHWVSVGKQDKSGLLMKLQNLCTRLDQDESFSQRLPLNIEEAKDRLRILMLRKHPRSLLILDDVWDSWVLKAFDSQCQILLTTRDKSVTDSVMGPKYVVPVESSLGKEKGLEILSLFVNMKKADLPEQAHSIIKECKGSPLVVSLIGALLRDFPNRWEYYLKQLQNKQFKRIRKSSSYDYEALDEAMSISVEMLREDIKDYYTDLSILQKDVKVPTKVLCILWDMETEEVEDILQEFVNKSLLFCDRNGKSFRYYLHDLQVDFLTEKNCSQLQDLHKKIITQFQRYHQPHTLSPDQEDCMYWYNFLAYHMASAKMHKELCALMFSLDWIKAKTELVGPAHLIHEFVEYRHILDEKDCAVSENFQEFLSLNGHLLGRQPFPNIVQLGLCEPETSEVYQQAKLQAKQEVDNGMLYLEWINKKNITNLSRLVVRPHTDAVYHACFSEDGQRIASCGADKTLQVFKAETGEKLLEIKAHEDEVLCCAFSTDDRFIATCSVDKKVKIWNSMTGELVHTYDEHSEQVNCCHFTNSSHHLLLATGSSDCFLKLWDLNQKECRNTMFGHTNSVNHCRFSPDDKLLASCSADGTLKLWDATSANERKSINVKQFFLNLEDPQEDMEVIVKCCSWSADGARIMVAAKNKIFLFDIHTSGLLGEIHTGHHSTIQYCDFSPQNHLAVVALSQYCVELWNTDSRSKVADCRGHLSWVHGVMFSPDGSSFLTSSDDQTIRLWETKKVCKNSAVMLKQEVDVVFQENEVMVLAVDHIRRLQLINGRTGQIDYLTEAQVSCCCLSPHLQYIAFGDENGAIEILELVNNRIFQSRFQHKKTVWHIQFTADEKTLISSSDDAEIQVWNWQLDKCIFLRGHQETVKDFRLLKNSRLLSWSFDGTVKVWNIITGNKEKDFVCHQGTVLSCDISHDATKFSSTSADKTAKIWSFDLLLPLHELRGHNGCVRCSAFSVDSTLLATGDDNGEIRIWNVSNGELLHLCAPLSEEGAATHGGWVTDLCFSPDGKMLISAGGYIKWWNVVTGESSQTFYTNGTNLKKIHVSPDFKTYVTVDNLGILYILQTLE
#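 Schedule: 30 min preincubation, 50 min reaction, room temperature / System: biochemical Apaf-1 apoptosome reconstitution / Medium: 20 mM HEPES pH 7.5 with CHAPS, BSA / Evaluation: Caspase-3 cleavage activity downstream of Apaf-1 activation / Detection: Caspase-3-released Rh110 fluorescence, 540 nm emission, 480 nm excitation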
# Rh110 interf act = counter-screen for Apaf-1 activators: fluorescence interference | shares compounds with Apaf1 activ | Rh110 fluorescence interference, quenched caspase reaction, Ex480/Em540 | fluorescence interference (activity change), % at 20 µM, hits read low | 980 tested, under 10 active | AID 504616;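 active = mean activity change at or below -40% when tested at 20 µM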
# Apaf-1 act conf = confirmation of human Apaf-1 activators. shares compounds with Apaf1 activ. reconstituted apoptosome caspase-3 activity, DEVD-Rh110 fluorescence; hits give low values. activity change, negative = activation, % at 20 µM. 980 tested, 5% active. AID 504617;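 active = mean activity change at or below -40%, meaning activation of 40% or more, at 20 µM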
# The depositor's hits bear a star; . = no result shown.
SMILES,Apaf1 activ,Rh110 interf act,Apaf-1 act conf
O=C(CCc1ccccc1)N[C@@H]1c2ccccc2CC[C@H]1OCc1ccccc1,-41*,2,6
CCOC(=O)c1c(NC(=O)c2cccs2)sc(C)c1CC,51,.,.
C#CCOCCOCCOCCNc1nc(N2CCN(C(=O)C([C@@H](C)CC)n3cc(C(N)COC(=O)C(F)(F)F)nn3)CC2)nc(N2CCN(C(=O)[C@H](Cc3cc4ccccc4[nH]3)n3cc(C(N)CO)nn3)CC2)n1 (some centres undefined),49,.,.
CCOC(=O)c1c2c(n(C)c1COC)C(=O)C(=O)c1ccc(Br)cc1-2,97,.,.
Cc1cc(C)c(S(=O)(=O)/N=C2\C=C(Nc3ccc(C(=O)O)cc3)C(=O)c3ccccc32)c(C)c1,89,.,.
COCCNc1nc2nonc2nc1N(C)Cc1cccc2cnccc12,-346*,-2,11
CCC12CCCN3CCc4c(n(c5ccccc45)C(O)(C(=O)OC)C1)C32 (centres undefined),41,.,.
O=[N+]([O-])c1cc(F)c2cccnc2c1O,64,.,.
CN(C)CCNC(=O)c1ccc(COc2ccc(Cl)cc2Cl)cc1,46,.,.
O=C(Cc1cc(=O)[nH][nH]1)N/N=C/c1cccc2ccccc12,54,.,.
Cc1ccc(/C=N/NC(=O)c2ccncc2)cc1,-499*,-5,5
Cc1c(C)n(CC(O)CN2CCN(C)CC2)c2ccccc12 (centres undefined),-67*,8,18
CCCCn1c(NC(=O)c2ccc(Br)o2)c(S(=O)(=O)c2ccccc2)c2nc3ccccc3nc21,71,.,.
CCC(C)Sc1ccc(-c2nc3ccc(C)cn3c2NC2CCCCC2)cc1 (centres undefined),41,.,.
CCC(C)Sc1cccc(-c2nc3cc(C)ccn3c2NC2CCCCC2)c1 (centres undefined),41,.,.
COc1ccc(C(=O)Nc2ccc(/C(C)=N/NC(=O)c3ccccc3O)cc2)cc1OC,-176*,0,10
NS(=O)(=O)Cc1noc2ccccc12,-79*,-4,7
CCOC(=O)c1[nH]c(COC(=O)c2ccccc2NC(=O)c2ccco2)c(C(=O)OCC)c1C,-383*,9,11
CC1CCCC(NC(=O)COC(=O)CCC(=O)c2cccs2)C1C (centres undefined),-273*,0,12
CC(=O)[C@@]1(O)CCC2C3C=CC4=CC(=O)CC[C@]4(C)C3CC[C@@]21C (some centres undefined),-287*,9,11
COc1ccc(CNC[C@@H](CCCCN(C)Cc2ccc(OC)cc2)N2C[C@H](c3ccccc3)N(CCc3ccc(Cl)c(Cl)c3)C(=O)C2=O)cc1,49,.,.
CCN(CC)C(=O)N1CCN(S(=O)(=O)c2ccccc2)CC1,-81*,-2,11
Cc1cc(N(CCO)CCO)ccc1N=Nc1cc(F)ccc1F,40,.,.
CN1CCN(C2=C(NS(=O)(=O)c3ccccc3)C(=O)c3ccccc3C2=O)CC1,79,.,.
COC(=O)CCC(=O)OC1(C)C(=O)C2=CN(CC3CC3)C(c3ccc(OC)cc3)=CC2=C(Br)C1=O (centres undefined),66,.,.
SMILES,Apaf1 activ,Rh110 interf act,Apaf-1 act conf
CCN(CC)c1ccc(C=Nc2ccc(N(C)C)cc2)c(O)c1,44,.,.
COc1ccc(C2CC(=O)N3CN(c4ccc(C)c(Cl)c4)CSC3=C2C#N)cc1 (centres undefined),47,.,.
CCOc1ccc(NC(=O)CN(C)S(=O)(=O)c2ccc(-c3ccc(=O)[nH]n3)s2)cc1,-86*,12,17
Cc1c(Cl)cnc(NC(=O)COC(=O)c2ccc([N+](=O)[O-])s2)c1Cl,40,.,.
O=C(Nc1cccc(C(F)(F)F)c1)c1ccc2nc(-c3ccco3)c(-c3ccco3)nc2c1,66,.,.
Cn1c(Cc2ccccc2)n[nH]c1=S,42,.,.
COc1ccc(OCc2cc(C(=O)NC3CCOCC3)no2)c2ccccc12,41,.,.
COc1ccc(NC(=O)CCCCCN2C(=O)c3cccc([N+](=O)[O-])c3C2=O)c(OC)c1,41,.,.
C[C@H](CCC(=O)O)[C@H]1CC[C@H]2[C@@H]3[C@H](O)C[C@@H]4C[C@H](O)CC[C@]4(C)[C@H]3C[C@H](O)[C@]12C,-3,.,.
CC(C)NC[C@@H](O)c1ccc(O)c(O)c1,43,.,.
CCC[C@@H](CN1CCC[C@H]1CN1C(N)=NC[C@@H]1Cc1ccccc1)N1C[C@@H]([C@H](C)CC)N(CCCC2CCCC2)C1=N,77,.,.
Cc1c(CCOC(=O)c2ccc(Cl)cc2Cl)sc[n+]1CC(=O)c1ccc(Br)cc1,71,.,.
COC(=O)CCC(=O)OC1(C)C(=O)C2=CN(CCCOC(C)C)C(c3ccc(OC)cc3)=CC2=C(Br)C1=O (centres undefined),79,.,.
CCC(CO)Oc1cc(NCc2ccccc2OC)c2ncn(C(C)C)c2c1 (centres undefined),61,.,.
C/C=N/NC(=O)c1cc(Br)ccc1O,57,.,.
Brc1ccc(-c2cn3nc4c(nc3n2)CCCC4)cc1,41,.,.
CN(CC(=O)Nc1ccc(Cl)c(C(F)(F)F)c1)C(=O)CC1Sc2ccccc2NC1=O (centres undefined),51,.,.
Cc1ccc(C(=O)N/N=C/c2ccc(-c3ccccc3[N+](=O)[O-])o2)cn1,75,.,.
C#CCOCCOCCOCCNc1nc(N2CCN(C(=O)CCCCCCCCCCNC(=O)[C@@H](CCSC)n3cc(CCO)nn3)CC2)nc(N2CCN(C(=O)CCCCCCCCCCNC(=O)[C@H](CO)n3cc(CCCCCN)nn3)CC2)n1,71,.,.
Cc1cccc(N2CCN(C(=O)c3cc4cc(F)ccc4[nH]3)CC2)c1C,42,.,.
COc1ccc(/C=N/NC(=O)c2cc(=O)[nH]c3ccccc23)cc1OC,-544*,-15,7

# Screens: PubChem, Sanford-Burnham Center for Chemical Genomics
